ChEMBL document CHEMBL3526106, “Cytochrome P450 regulation by α-tocopherol in Pxr-null and PXR-humanized mice” (Drug Metab Dispos, 2013)

What was measured:
Design in all cases: dose 500 mg/kg
Mus musculus [1] = assay: Induction of Cyp4f14 gene expression in male PXR null mouse liver at 500 mg/kg for 7 to 14 days dosed through vitamin E-deficient base diet by qPCR method; format: ADME, organism-based; conditions: in vivo, po
Method in brief: (§1)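 Male mice (wild-type, Pxr-null, hPXR; NCI-bred) on vitamin E-deficient diet from 3 weeks of age; at 8 weeks half switched to same base diet supplemented with 500 mg/kg DL-α-tocopheryl acetate, rest kept deficient. Livers harvested at 9 and 10 weeks. qPCR: 25 ng cDNA, 150 nM each primer, SYBR Green, triplicate; comparative Ct vs β-actin; fold change enriched vs deficient diet; mean ± SEM, two-tailed unpaired t-test.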

Mus musculus [2] = assay: Effect on Ugt1a1 gene expression in male PXR-humanized mouse liver at 500 mg/kg for 7 to 14 days dosed through vitamin E-deficient base diet by qPCR method; format: ADME, organism-based; conditions: in vivo, po
Method in brief: (§2)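 Male mice on vitamin E deficient diet, switched at eight weeks to the same diet with 500 mg/kg DL-α-tocopheryl acetate (controls kept deficient); killed at nine or 10 weeks, livers flash frozen. Hepatic mRNA by SYBR Green qPCR with 25 ng cDNA and 150 nM primers, triplicate reactions; comparative threshold cycle method against β-actin, fold change versus deficient diet; mean ± SEM, two-tailed t-test.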

Mus musculus [3] = assay: Drug metabolism in male wild type mouse assessed as urinary alpha-carboxyethylhydroxychroman glucuronide level at 500 mg/kg for 7 to 14 days dosed through vitamin E-deficient base diet by UPLC-ESI-QTOFMS method based metabolomics analysis; format: ADME, organism-based, Urine; conditions: in vivo, po
Mus musculus [4] = assay: Induction of Cyp4f16 gene expression in male PXR-humanized mouse liver at 500 mg/kg for 7 to 14 days dosed through vitamin E-deficient base diet by qPCR method; format: ADME, organism-based; conditions: in vivo, po; method in brief: as §1
Mus musculus [5] = assay: Effect on Ugt1a9 gene expression in wild type mouse liver at 500 mg/kg for 7 to 14 days dosed through vitamin E-deficient base diet by qPCR method; format: ADME, organism-based; conditions: in vivo, po; method in brief: as §2
Mus musculus [6] = assay: Effect on Ugt2b34 gene expression in wild type mouse liver at 500 mg/kg for 7 to 14 days dosed through vitamin E-deficient base diet by qPCR method; format: ADME, organism-based; conditions: in vivo, po; method in brief: as §2
Mus musculus [7] = assay: Effect on Ugt1a6b gene expression in male PXR null mouse liver at 500 mg/kg for 7 to 14 days dosed through vitamin E-deficient base diet by qPCR method; format: ADME, organism-based; conditions: in vivo, po; method in brief: as §2
Mus musculus [8] = assay: Effect on Ugt2b5 gene expression in male PXR null mouse liver at 500 mg/kg for 7 to 14 days dosed through vitamin E-deficient base diet by qPCR method; format: ADME, organism-based; conditions: in vivo, po; method in brief: as §2
Mus musculus [9] = assay: Effect on Ugt2b34 gene expression in male PXR-humanized mouse liver at 500 mg/kg for 7 to 14 days dosed through vitamin E-deficient base diet by qPCR method; format: ADME, organism-based; conditions: in vivo, po; method in brief: as §2
Mus musculus [10] = assay: Induction of Cyp3a11 gene expression in male PXR null mouse liver at 500 mg/kg for 7 to 14 days dosed through vitamin E-deficient base diet by qPCR method; format: ADME, organism-based; conditions: in vivo, po; method in brief: as §2
Mus musculus [11] = assay: Effect on Ugt1a7c gene expression in wild type mouse liver at 500 mg/kg for 7 to 14 days dosed through vitamin E-deficient base diet by qPCR method; format: ADME, organism-based; conditions: in vivo, po; method in brief: as §2
Cyp2c37 = assay: Induction of Cyp2c37 gene expression in male PXR-humanized mouse liver at 500 mg/kg for 7 to 14 days dosed through vitamin E-deficient base diet by qPCR method; format: ADME, organism-based; conditions: po, read-out: FC; method in brief: as §2
Mus musculus [12] = assay: Drug metabolism in male PXR null mouse assessed as urinary alpha-carboxyethylhydroxychroman glycine level at 500 mg/kg for 7 to 14 days dosed through vitamin E-deficient base diet by UPLC-ESI-QTOFMS method based metabolomics analysis; format: ADME, organism-based, Urine; conditions: in vivo, po
Method in brief: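 Male mice from three weeks of age on vitamin E deficient diet; at eight weeks, 24 h predose urine in metabolic cages, then half switched to the same diet supplemented with 500 mg/kg DL-α-tocopheryl acetate. 24 h urine collected at nine and 10 weeks. Urinary metabolites quantitated by UPLC-MRM on triple-quadrupole MS against authentic standards and calibration curves, normalized to urinary creatinine (µmol/mmol creatinine); mean ± SEM, two-tailed unpaired t-test.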

Mus musculus [13] = assay: Induction of Cyp4f15 gene expression in male PXR null mouse liver at 500 mg/kg for 7 to 14 days dosed through vitamin E-deficient base diet by qPCR method; format: ADME, organism-based; conditions: in vivo, po; method in brief: as §1
Mus musculus [14] = assay: Induction of Cyp4f15 gene expression in wild type mouse liver at 500 mg/kg for 7 to 14 days dosed through vitamin E-deficient base diet by qPCR method; format: ADME, organism-based; conditions: in vivo, po; method in brief: as §1
Mus musculus [15] = assay: Effect on Ugt1a6b gene expression in male PXR-humanized mouse liver at 500 mg/kg for 7 to 14 days dosed through vitamin E-deficient base diet by qPCR method; format: ADME, organism-based; conditions: in vivo, po; method in brief: as §2
Mus musculus [16] = assay: Reduction in Cyp4a10 gene expression in PXR-humanized mouse liver at 500 mg/kg for 7 to 14 days dosed through vitamin E-deficient base diet by qPCR method; format: ADME, organism-based; conditions: in vivo, po; method in brief: as §1
Mus musculus [17] = assay: Effect on Ugt1a1 gene expression in male PXR null mouse liver at 500 mg/kg for 7 to 14 days dosed through vitamin E-deficient base diet by qPCR method; format: ADME, organism-based; conditions: in vivo, po; method in brief: as §2
Mus musculus [18] = assay: Induction of Cyp4f16 gene expression in male PXR null mouse liver at 500 mg/kg for 7 to 14 days dosed through vitamin E-deficient base diet by qPCR method; format: ADME, organism-based; conditions: in vivo, po; method in brief: as §1
Mus musculus [19] = assay: Induction of Cyp4f18 gene expression in wild type mouse liver at 500 mg/kg for 7 to 14 days dosed through vitamin E-deficient base diet by qPCR method; format: ADME, organism-based; conditions: in vivo, po; method in brief: as §1
Mus musculus [20] = assay: Induction of Cyp4f18 gene expression in male PXR-humanized mouse liver at 500 mg/kg for 7 to 14 days dosed through vitamin E-deficient base diet by qPCR method; format: ADME, organism-based; conditions: in vivo, po; method in brief: as §1
Mus musculus [21] = assay: Induction of Cyp4f14 gene expression in male PXR-humanized mouse liver at 500 mg/kg for 7 to 14 days dosed through vitamin E-deficient base diet by qPCR method; format: ADME, organism-based; conditions: in vivo, po; method in brief: as §1
Mus musculus [22] = assay: Induction of Cyp4f18 gene expression in male PXR null mouse liver at 500 mg/kg for 7 to 14 days dosed through vitamin E-deficient base diet by qPCR method; format: ADME, organism-based; conditions: in vivo, po; method in brief: as §1
Mus musculus [23] = assay: Induction of Cyp4f15 gene expression in male PXR-humanized mouse liver at 500 mg/kg for 7 to 14 days dosed through vitamin E-deficient base diet by qPCR method; format: ADME, organism-based; conditions: in vivo, po; method in brief: as §1
Cyp2c55 = assay: Induction of Cyp2c55 gene expression in male PXR-humanized mouse liver at 500 mg/kg for 7 to 14 days dosed through vitamin E-deficient base diet by qPCR method; format: ADME, organism-based; conditions: po, read-out: FC; method in brief: as §2
Mus musculus [24] = assay: Drug metabolism in male PXR null mouse assessed as urinary alpha-carboxymethylbutylhydroxychroman glucuronide level at 500 mg/kg for 7 to 14 days dosed through vitamin E-deficient base diet by UPLC-ESI-QTOFMS method based metabolomics analysis; format: ADME, organism-based, Urine; conditions: in vivo, po
Mus musculus [25] = assay: Induction of Cyp2c39 gene expression in male PXR-humanized mouse liver at 500 mg/kg for 7 to 14 days dosed through vitamin E-deficient base diet by qPCR method; format: ADME, organism-based; conditions: in vivo, po; method in brief: as §2
Mus musculus [26] = assay: Induction of Cyp3a11 gene expression in male wild type mouse liver at 500 mg/kg for 7 to 14 days dosed through vitamin E-deficient base diet by qPCR method; format: ADME, organism-based; conditions: in vivo, po; method in brief: as §1
Mus musculus [27] = assay: Induction of Cyp4f13 gene expression in male PXR-humanized mouse liver at 500 mg/kg for 7 to 14 days dosed through vitamin E-deficient base diet by qPCR method; format: ADME, organism-based; conditions: in vivo, po; method in brief: as §1

CC(=O)Oc1c(C)c(C)c2c(c1C)CCC(C)(CCCC(C)CCCC(C)CCCC(C)C)O2 (racemic) [alpha-TOCHOPHERYL ACETATE]
metabolite_detected: Drug metabolism (Mus musculus [3]) | Drug metabolism (Mus musculus [12]) | Drug metabolism (Mus musculus [24])
Not Active: Activity (Mus musculus [1]) | Activity (Mus musculus [2]) | Activity (Mus musculus [4]) | Activity (Mus musculus [5]) | Activity (Mus musculus [6]) | Activity (Mus musculus [7]) | Activity (Mus musculus [8]) | Activity (Mus musculus [9]) | Activity (Mus musculus [10]) | Activity (Mus musculus [11]) | Activity (Mus musculus [13]) | Activity (Mus musculus [14]) | Activity (Mus musculus [15]) | Activity (Mus musculus [17]) | Activity (Mus musculus [18]) | Activity (Mus musculus [19]) | Activity (Mus musculus [20]) | Activity (Mus musculus [21]) | Activity (Mus musculus [22]) | Activity (Mus musculus [23]) | Activity (Mus musculus [25]) | Activity (Mus musculus [27])
Active: Activity (Mus musculus [26])
2.9: fold induction (Cyp2c55)
2.4: fold change (FC) (Mus musculus [16])
2: fold induction (Cyp2c37)
